Assay [1] is described as follows: Inhibition of calpain-10 in rabbit mitochondrial matrix fractions by spectrofluorimetry. More on the design: species or system Oryctolagus cuniculus. A digest of the protocol: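 Matrix fraction from Percoll/sucrose-purified rabbit renal cortical mitochondria, stored at -80°C. Matrix added to activity buffer, then inhibitor at various concentrations and sLLVY-AMC (50 µM); AMC hydrolysis followed spectrofluorometrically under linear conditions. IC50 from means of at least 3 separate experiments.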

The species named for assay [2] is Oryctolagus cuniculus. In words: Inhibition of calpain-10 in rabbit mitochondrial matrix fractions at 1 uM preincubated for 5 mins by spectrofluorimetry.
Assay [3] is filed under the species Oryctolagus cuniculus. In words: Inhibition of calpain-10 in rabbit mitochondrial matrix fractions at 1 uM preincubated for 5 mins in presence of 1 mM beta-mercaptoethanol by spectrofluorimetry. A digest of the protocol: (§1)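 Rabbit renal mitochondrial matrix preincubated 15 min with inhibitor (1 µM), activity on sLLVY-AMC measured 5 min; then BME (1 mM) or DTT (1 mM) added for 5 min and AMC release monitored for another 5 min. Mean and SE, n ≥ 3.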

The species named for assay [4] is Oryctolagus cuniculus. Put plainly: Inhibition of calpain-10 in rabbit mitochondrial matrix fractions at 1 uM preincubated for 5 mins in presence of 1 mM dithiothreitol by spectrofluorimetry. A digest of the protocol: as §1

SMILES strings stand for the structures. Activity calls are given as the source filed them. The calls are words filed in the database; no cut-off is given here. Where a SMILES comes first, the peptide text is derived from it. The star is where a group is joined. X1 = COc1ccc(S*)cc1; SEt = CCS*

`CCSSC[C@H](N)C(=O)N[C@@H](Cc1ccc(O)cc1)C(=O)NCC(=O)N[C@@H](C)C(=O)N[C@@H](CCCCN)C(=O)O` (H-C(SEt)YGAK-OH): in assay [1], the IC50 came to 2000 nM.

In the case of `N=C(N)NCCC[C@H](NC(=O)CNC(=O)[C@H](Cc1ccc(O)cc1)NC(=O)[C@@H](N)CS)C(=O)N[C@@H](CCCCN)C(=O)N[C@@H](CCCCN)C(=O)O` (H-CYGRKK-OH), in assay [1], the IC50 turned out to be 290 nM. For the compound `C[C@H](NC(=O)CNC(=O)[C@@H](N)Cc1ccc(O)cc1)C(=O)N[C@@H](CCCCN)C(=O)O` (H-YGAK-OH), the IC50 in assay [1] is greater than 100000 nM. In turn, `N=C(N)NCCC[C@H](NC(=O)CNC(=O)[C@H](Cc1ccc(O)cc1)NC(=O)[C@@H](N)CS)C(=O)N[C@@H](CCCCN)C(=O)O` (H-CYGRK-OH) came in with an IC50 in assay [1] of 240 nM. With `C[C@H](NC(=O)CNC(=O)[C@H](Cc1ccc(O)cc1)NC(=O)[C@@H](N)CS)C(=O)N[C@@H](CCCCN)C(=O)O` (H-CYGAK-OH), half-maximal inhibition in assay [1] (IC50) was put at 100 nM. Also, in the assay filed under Oryctolagus cuniculus [2], the inhibition was determined as 90%. In addition, the result in the assay filed under Oryctolagus cuniculus [3] and in the assay filed under Oryctolagus cuniculus [4] was inactive. Consider `C[C@H](NC(=O)CNC(=O)[C@H](C)NC(=O)[C@@H](N)CS)C(=O)N[C@@H](CCCCN)C(=O)O` (H-CAGAK-OH), for which, in assay [1], it took 2000 nM to reach half-maximal inhibition (IC50). In the case of `CC(C)[C@H](NC(=O)[C@@H](N)CS)C(=O)NCC(=O)N[C@@H](C)C(=O)N[C@@H](CCCCN)C(=O)O` (H-CVGAK-OH), in assay [1], the 50% inhibitory concentration (IC50) was greater than 40000 nM.

Consider `COc1ccc(SSC[C@H](N)C(=O)N[C@@H](Cc2ccc(O)cc2)C(=O)NCC(=O)N[C@@H](C)C(=O)N[C@@H](CCCCN)C(=O)O)cc1` (H-C(X1)YGAK-OH), for which half-maximal inhibition in assay [1] (IC50) was put at 60 nM. Compound `CSC[C@H](N)C(=O)N[C@@H](Cc1ccc(O)cc1)C(=O)NCC(=O)N[C@@H](C)C(=O)N[C@@H](CCCCN)C(=O)O` (H-C(Me)YGAK-OH) gave a half-inhibitory concentration (IC50) in assay [1] greater than 100000 nM. Still for that read-out and setting: to `C[C@H](NC(=O)CNC(=O)[C@H](Cc1ccc(O)cc1)NC(=O)[C@@H](N)CS)C(=O)O` (H-CYGA-OH) belongs greater than 100000 nM; to `CCCC[C@@H](C=O)NC(=O)[C@H](CC(C)C)NC(=O)OCc1ccccc1` [CALPEPTIN], 4 nM.

These data come from ChEMBL document CHEMBL1139348, “Identification and optimization of a novel inhibitor of mitochondrial calpain 10” (J Med Chem, 2009).
